p97 inhibitor: human p97 ATPase inhibition; inhibition, % at 8 µM; recombinant p97 ATPase, Kinase-Glo ATP luminescence, 3 h; P55072; 220,000 tested, 0.42% active; in the data active = inhibition above about 15%;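 note: 0% = DMSO vehicle and 100% = wells lacking enzyme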
Target sequence (P55072 whole entry, looked up): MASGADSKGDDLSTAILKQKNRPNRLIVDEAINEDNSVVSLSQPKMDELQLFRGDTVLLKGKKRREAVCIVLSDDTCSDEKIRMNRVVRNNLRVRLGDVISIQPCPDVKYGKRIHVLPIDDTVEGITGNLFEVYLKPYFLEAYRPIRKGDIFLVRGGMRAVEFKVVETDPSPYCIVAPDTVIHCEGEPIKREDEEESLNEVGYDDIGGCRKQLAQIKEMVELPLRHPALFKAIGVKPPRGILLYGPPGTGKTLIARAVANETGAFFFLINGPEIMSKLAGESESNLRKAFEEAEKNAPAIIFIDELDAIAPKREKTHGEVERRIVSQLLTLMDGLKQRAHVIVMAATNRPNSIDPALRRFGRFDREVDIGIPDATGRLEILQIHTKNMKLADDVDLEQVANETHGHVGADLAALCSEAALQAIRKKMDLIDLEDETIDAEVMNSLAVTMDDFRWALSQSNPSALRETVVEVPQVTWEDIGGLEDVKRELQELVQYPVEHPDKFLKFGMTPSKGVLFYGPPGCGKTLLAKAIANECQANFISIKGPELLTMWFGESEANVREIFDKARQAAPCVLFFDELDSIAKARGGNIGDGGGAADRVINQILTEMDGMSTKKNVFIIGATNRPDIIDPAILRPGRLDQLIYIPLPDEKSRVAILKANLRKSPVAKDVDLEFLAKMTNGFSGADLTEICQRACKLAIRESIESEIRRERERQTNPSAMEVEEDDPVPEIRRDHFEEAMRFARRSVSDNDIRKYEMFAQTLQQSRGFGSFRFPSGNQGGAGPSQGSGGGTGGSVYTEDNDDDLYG
RBBP9 inhibitor: human RBBP9 hydrolase inhibition | O75884 | recombinant RBBP9, FP-Rh probe fluorescence polarization | inhibition, % at 7.94 µM | 220,000 tested, 0.2% active | AID 1515;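 active = inhibition above the campaign mean of all tested compounds plus 3 SD, cut at about 14% in these data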;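 note: plate controls were DMSO wells with RBBP9 for no effect and wells lacking RBBP9 protein for full effect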
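Assay system: recombinant human RBBP9; Reagent: Serine-hydrolase probe FP-Rh, 375 nM pre-mixing; Doses: 7.94 µM single dose, 0.794% DMSO; Incubation: 30 min then 45 min, 25 °C; Detection: fluorescence polarization (mP), excitation 525 nm, emission 598 nm; Evaluation: percent inhibition from mP, scaled between DMSO and no-protein wells.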
L929 necroptosis: blocks zVAD induced death of L929 cells; L929 zVAD necroptosis rescue, ATP luminescence, 24 h; with zVAD 60 µM; viability rescue, % at 10 µM; 220,000 tested, 0.38% active; AID 1377;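 active = activation, scaled between plate controls, above about 75%, limit read from the data; inactive = activation under that limit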;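 note: 0% = zVAD with DMSO and 100% = DMSO alone without zVAD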
TNF death inh: inhibitors of TNF-alpha induced necroptosis in Jurkat FADD-/- cells | 220,000 tested, 0.068% active | activation (protection from cell death), % at 10 µM | Jurkat FADD-/- TNF necroptosis rescue, ATP luminescence, 24 h; 0 = TNF only, 100 = no-TNF cells;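 active = activation, meaning protection from cell death, of at least 50% relative to plate controls; inactive = activation below 50%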;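 note: necroptosis triggered by 40 ng/mL TNF-alpha added together with compound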
Wee1 stabilizer: inhibitors of human Wee1 degradation; AID 1321; HeLa Luc-Wee1K328M stability, luciferase luminescence; 100% = proteasome inhibitor MG132 effect; reporter increase, % at 5 µM; 220,000 tested, 1.2% active; P30291;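 active = activation above the mean of all tested compounds plus 3 SD, set per screening run, cut at about 8.8% in these data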;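 note: cells exposed to compound for 20 h before luminescence read; 0% = DMSO alone and 100% = MG132 at 30 µM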
M18AAP inhibitor: blocks P. falciparum M18 aspartyl aminopeptidase | recombinant PfM18AAP, H-Glu-NHMec fluorogenic cleavage | 290,000 tested, 1.2% active | AID 1822 | inhibition, % at 7.35 µM;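 active = inhibition above the campaign mean inhibition over all tested compounds plus 3 SD, cut at about 28% in these data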;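 note: 0% = plate median of test compound wells and 100% = 2 mM ZnCl2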
* = called active by the depositor; . = not tested or not shown. Most compounds without a hit are left out; they make up all but 2.7% or so of the library.

SMILES	p97 inhibitor	RBBP9 inhibitor	L929 necroptosis	TNF death inh	Wee1 stabilizer	M18AAP inhibitor
CN(C)c1ccc(/C=C/c2cccc[n+]2[O-])cc1	9	1	0	0	9.9*	13
Cn1c(Cc2ccccc2)n[nH]c1=S	5	3	1	1	0	30*
O=C(NC(=S)NNS(=O)(=O)c1ccccc1)c1cccnc1	2	-2	2	0	3	31*
O=C(Nc1cccc([N+](=O)[O-])c1)N1CCCCCC1	.	.	.	.	.	5
CC(C)(C)c1ccc(OCC(=O)N/N=C/c2ccsc2)cc1	4	-7	0	1	9.2*	3
O=C(CSc1nc2ccccc2s1)NC1CCS(=O)(=O)C1 (centres undefined)	-4	-9	-1	0	11*	3
CCC(Sc1nc2cc(OC)c(OC)cc2c(=O)n1CCc1ccc(OC)c(OC)c1)C(=O)NCCOC (centres undefined)	0	-4	-1	1	-1	-1
Cc1nnc(SCc2ccc(CSc3nnc(C)c(=O)[nH]3)cc2)[nH]c1=O	5	-6	0	0	-1	1
O=C(Cn1nc2n(c1=O)-c1ccccc1SC2)N/N=C/c1cccs1	0	-13	0	0	1	-4
CCCc1nc2ccc(NC(=O)NCCC(=O)OCC)cc2c(=O)n1Cc1cccc(Cl)c1	0	-5	0	1	17*	5
Cc1nc2ccccn2c1CN(C)C(=O)C1CCC(=O)N(CCc2cccc(F)c2)C1 (centres undefined)	.	.	.	.	.	-4
CCCc1c(C(=O)Nc2cc(C(C)(C)C)on2)cnn1-c1ccccc1	1	-4	1	1	9.8*	-12
COc1ccc(N2C(=O)CC(Nc3ccc(N4CCOCC4)cc3)C2=O)c(OC)c1 (centres undefined)	3	-3	1	-1	5	28*
S=C(c1ccc(Cl)cc1)N1CCN(Cc2ccccc2)CC1	-4	-2	1	2	0	-10
O=C(/C=C/c1cccnc1)c1ccc(O)cc1	4	2	-1	-19	1	5
Cc1nn(CCO)c(N)c1C1(O)C(=O)Nc2c(Cl)cc(Cl)cc21 (centres undefined)	0	-1	1	0	2	-14
COC(C(=O)Nc1ccc(Cl)cc1C)c1ccccc1 (centres undefined)	4	-8	0	97*	1	-9
COc1cc(C(=O)NC(CCSC)C(=O)OCc2cc([N+](=O)[O-])cc3c2OCOC3)cc(OC)c1OC (centres undefined)	-1	2	9	-1	9.6*	-5
COc1ccc(CN2CCN(C(=O)c3cccs3)CC2)cc1Br	2	-6	0	-2	0	29*
CC(=O)Nc1nc(C)c(-c2csc(Nc3ccc(O)cc3)n2)s1	8	3	77*	1	3	28*
Cc1ccc(S(=O)(=O)N(C)C)cc1-n1c(SCC(=O)Nc2ccc(F)cc2Cl)nc2ccccc2c1=O	2	-9	2	4	8.9*	0
O=C(c1ccc(OC2CCN(C/C=C/c3ccc(F)cc3)CC2)cc1)N1CCCC1	.	.	.	.	.	-11
COCCN=c1scc(-c2ccccc2)n1/N=C/c1c[nH]c2ccccc12	5	0	4	7	-2	-2
O=C(NNc1cccc(Cl)c1)c1cccnc1Cl	4	-1	0	0	9.4*	13
CCC1Sc2ccccc2N(CC(=O)NC2CCCCC2)C1=O (centres undefined)	-2	-5	0	1	9.3*	-7
SMILES	p97 inhibitor	RBBP9 inhibitor	L929 necroptosis	TNF death inh	Wee1 stabilizer	M18AAP inhibitor
CCCOc1ccc(-c2nnc(-c3cccs3)o2)cc1	-4	-2	-1	-1	1	3
C/C(N=Nc1nc2ccccc2s1)=N\Nc1ccccc1O	-4	-2	0	-5	4	8
Cc1ccc(N=Nc2c(=O)[nH]n3c(C)cc(C)nc23)cc1	0	1	0	-3	11*	2
CCOc1ncc(S(=O)(=O)N2CCN(CC)CC2)cc1C(=O)O	.	.	.	.	.	2
CCCn1c(NCCO)nc2ccccc21	3	-7	1	0	-1	-2
O=C(Nc1cccc(Cl)c1)NC1CC2CCC1C2 (centres undefined)	.	.	.	.	.	-1
COc1cc(/C=N/Nc2nn3cnnc3c3ccccc23)ccc1O	-22	1	1	-7	-3	5
O=C(c1cc[n+]([O-])cc1)N1CCCC(N2CCN(c3cccc(C(F)(F)F)c3)CC2)C1 (centres undefined)	.	.	.	.	.	-1
CCOc1ccc(/C=C2/SC(=S)N(C(C(=O)O)c3ccccc3)C2=O)cc1OCC (centres undefined)	0	-2	2	0	17*	12
Cc1ccc(C(=O)Nc2ccccc2C(=O)NC(CC(=O)O)C(=O)O)cc1 (centres undefined)	32*	-7	1	0	0	4
Cc1nc(C)c(-c2ccc(SCc3ccccc3F)nn2)s1	.	.	.	.	.	-2
C/C(=N/Nc1ncc(Br)cn1)c1ccc(Br)cc1	.	.	.	.	.	-1
Cc1ccc2nc(C(C)O)[nH]c2c1 (centres undefined)	1	0	0	0	9.5*	-5
Cc1cccn2c(=O)c3cc(C(=O)NCc4ccco4)c(=N)n(CCOCCO)c3nc12	10	1	0	-2	0	29*
COc1ccc(CCCc2nc3ccccc3[nH]2)cc1	2	-5	0	3	9.9*	4
Cc1ccc(C(=O)N2CCCC2)cc1S(=O)(=O)N1CCCCC1	.	.	.	.	.	-7
O=C(O)c1ccc(/C=N/Nc2cccc(C(F)(F)F)c2)cc1	2	3	3	-1	-2	6
COc1ccc(C2C(C#N)=C(N)Oc3c2sc2nc(C)cc(C)c32)cc1 (centres undefined)	3	-12	4	-22	10*	3
O=C(C1CCC(=O)N(C2CC2)C1)N1CCN(c2cccc(Cl)c2)CC1 (centres undefined)	.	.	.	.	.	-6
COc1ccccc1OCC(=O)n1cc(C(=O)c2cc(Cl)cc(Cl)c2O)cn1	-2	-7	0	1	1	33*
COc1ccc(NC(=O)CCNS(=O)(=O)c2ccccc2F)cc1S(N)(=O)=O	.	.	.	.	.	0
Cc1ccc(C(=O)n2nc(-c3ccccc3)nc2NCc2ccco2)cc1	0	-14	0	0	3	0
COc1ccccc1OC1OC2COC(c3ccco3)OC2C(O)C1NC(C)=O (centres undefined)	1	-3	0	1	9.1*	5
Cc1cccc(OCC(=O)N(Cc2ccco2)C2CCS(=O)(=O)C2)c1C (centres undefined)	.	.	.	.	.	2
CCOc1ccc(S(=O)(=O)N(CC(=O)NN=C2CCN(C)CC2)c2ccc(C)cc2)cc1	.	.	.	.	.	-5
CCOC(=O)C1=C(CCl)NC(=O)NC1c1ccc2c(c1)OCO2 (centres undefined)	.	.	.	.	.	5
CCC(=O)Nc1nc(-c2ccccc2)ns1	-6	-12	1	0	0	6

Compound activity (PubChem)
